Source: ChEMBL document CHEMBL4680209, “Design, synthesis, and evaluation of new 2-(quinoline-4-yloxy)acetamide-based antituberculosis agents” (Eur J Med Chem, 2020)
≈ marks a conversion by molar mass, not a printed value.

Key:
[1] = Ratio of MIC for inhibition of Mycobacterium tuberculosis QcrB T313A mutant to MIC for inhibition of Mycobacterium tuberculosis H37Rv ATCC 27294 QcrB assessed as reduction in bacterial growth
[2] = system: Mycobacterium tuberculosis; assay: Inhibition of multidrug-resistant Mycobacterium tuberculosis PT2 clinical isolate QcrB assessed as reduction in bacterial growth by resazurin reduction microplate assay
Summary of the method: (§1)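 REMA in Middlebrook 7H9 with 10% ADC and 5% DMSO. Compounds come from 2 mg/mL DMSO stocks as 10-point 2-fold serial dilutions, with a top concentration of 5–40 µg/mL set by solubility. MIC is the lowest concentration preventing resazurin blue-to-pink conversion. Three independent experiments; the modal or highest value is reported, in µM.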

[3] = system: Mycobacterium tuberculosis; assay: Inhibition of multidrug-resistant Mycobacterium tuberculosis PT20 clinical isolate QcrB assessed as reduction in bacterial growth by resazurin reduction microplate assay; summary of the method: as §1
[4] = system: Mycobacterium tuberculosis; assay: Inhibition of multidrug-resistant Mycobacterium tuberculosis PT12 clinical isolate QcrB assessed as reduction in bacterial growth by resazurin reduction microplate assay; summary of the method: as §1
[5] = system: Mycobacterium tuberculosis; assay: Inhibition of Mycobacterium tuberculosis QcrB T313A mutant assessed as reduction in bacterial growth by resazurin reduction microplate assay; summary of the method: as §1

| Structure (SMILES) | Ratio [1] | MIC [2] | MIC [3] | MIC [4] | MIC [5] |
| --- | --- | --- | --- | --- | --- |
| COc1ccc2nc(C)cc(OCC(=O)c3cccc(Cl)c3)c2c1 | > 4 | 0.5 µM (≈ 0.171 µg/mL) | 0.2 µM (≈ 0.0684 µg/mL) | 0.9 µM (≈ 0.308 µg/mL) | 7.3 µM (≈ 2.5 µg/mL) |
| NNC(=O)c1ccncc1 |  |  | 146 µM (≈ 20 µg/mL) | 72.9 µM (≈ 10 µg/mL) | 2.3 µM (≈ 0.315 µg/mL) |
| COc1ccc2nc(C)cc(OCC(=O)c3ccccc3)c2c1 | > 4 | 2 µM (≈ 0.615 µg/mL) | 1 µM (≈ 0.307 µg/mL) | 2 µM (≈ 0.615 µg/mL) | 32.5 µM (≈ 9.99 µg/mL) |
| CO[C@H]1/C=C/O[C@@]2(C)Oc3c(C)c(O)c4c(O)c(c(/C=N/N5CCN(C)CC5)c(O)c4c3C2=O)NC(=O)/C(C)=C\C=C\[C@H](C)[C@H](O)[C@@H](C)[C@@H](O)[C@@H](C)[C@H](OC(C)=O)[C@@H]1C |  | > 48.6 µM | 12.2 µM (≈ 10 µg/mL) | > 48.6 µM |  |
| COc1ccc2nc(C)cc(OCc3ccc(Cl)c(Cl)c3)c2c1 | > 4 | 0.2 µM (≈ 0.0696 µg/mL) | 0.2 µM (≈ 0.0696 µg/mL) | 0.5 µM (≈ 0.174 µg/mL) | 14.4 µM (≈ 5.01 µg/mL) |
| COc1ccc2nc(C)cc(OCc3ccc(C(C)C)cc3)c2c1 | > 4 | 0.5 µM (≈ 0.161 µg/mL) | 0.2 µM (≈ 0.0643 µg/mL) | 1 µM (≈ 0.321 µg/mL) | 7.8 µM (≈ 2.51 µg/mL) |
